Experimental data reported in paper PMC4077163 (Bioorganic & medicinal chemistry letters, 2014).
pKd: −log10 of the molar value. Square brackets hold non-standard residues; d marks the D form. Peptide text beside a SMILES is read from it. * marks the point of attachment. pY = N[C@@H](Cc1ccc(OP(=O)(O)O)cc1)C(=O)O; Hydrocinnamoyl = O=C(CCc1ccccc1)*; Ac6c = NC1(C(=O)O)CCCCC1; Cbz = O=C(OCc1ccccc1)*

What was measured:
Grb2 SH2 domain [1] = target: T1, Grb2 SH2 domain (Homo sapiens, UniProt P62993); assay: Isothermal titration calorimetry; format: binding; conditions: for ΔG° / ΔH° / −TΔS°: ITC, 25 °C, HEPES (50 mM), NaCl (150 mM), pH 7.45 ± 0.05; for potency relative to indolyl compound 10: from ITC data of Table 1
Summary of the method: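 Tripeptide phosphotyrosine-analogue ligands were titrated against the Grb2 SH2 domain by ITC at 25 °C in 50 mM HEPES, 150 mM NaCl, pH 7.45 ± 0.05. Ka, ΔG°, ΔH° and ΔS° were taken from the titrations. Each ligand had three or more runs. The n value of each run was normalized by adjusting ligand concentration, then the runs were averaged.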

Grb2 SH2 domain [2] = target: T1, Grb2 SH2 domain; assay: Literature affinity; format: binding; conditions: ratio of literature IC50 values, more potent than 3

T1 sequence (P62993 60-152 limits assumed): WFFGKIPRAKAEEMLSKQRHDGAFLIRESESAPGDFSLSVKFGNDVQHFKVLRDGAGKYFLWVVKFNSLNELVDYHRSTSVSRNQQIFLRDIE

CC(=O)N[C@@H](Cc1ccc(OP(=O)(O)O)cc1)C(=O)NC1(C(=O)N[C@@H](CC(N)=O)C(N)=O)CCCCC1 [Compound 7] (HELM PEPTIDE1{[ac].[O=C([C@H](Cc1ccc(OP(=O)(O)O)cc1)N[*:1])[*:2]].[O=C(C1(N[*:1])CCCCC1)[*:2]].N.[am]}$$$$V2.0)
pKd (Grb2 SH2 domain [1]): 6.85 | ΔG° (Grb2 SH2 domain [1]): -9.3 ± 0.1 kcal/mol | ΔH° (Grb2 SH2 domain [1]): -8.5 ± 0.4 kcal/mol | −TΔS° (Grb2 SH2 domain [1]): -0.8 ± 0.4 kcal/mol

NC(=O)C[C@H](NC(=O)C1(NC(=O)[C@H](Cc2ccc(OP(=O)(O)O)cc2)NC(=O)OCc2ccccc2)CCCCC1)C(N)=O [Compound 8] (Cbz-[pY]-[Ac6c]-Asn-NH2)
pKd (Grb2 SH2 domain [1]): 6.81 | ΔG° (Grb2 SH2 domain [1]): -9.3 ± 0.1 kcal/mol | ΔH° (Grb2 SH2 domain [1]): -9.3 ± 0.3 kcal/mol | −TΔS° (Grb2 SH2 domain [1]): 0.0 ± 0.1 kcal/mol

NC(=O)C[C@H](NC(=O)C1(NC(=O)[C@H](Cc2ccc(OP(=O)(O)O)cc2)NC(=O)OCc2cccc(N)c2)CCCCC1)C(N)=O [Compound 9]
pKd (Grb2 SH2 domain [1]): 6.94 | ΔG° (Grb2 SH2 domain [1]): -9.5 ± 0.1 kcal/mol | ΔH° (Grb2 SH2 domain [1]): -9.1 ± 0.5 kcal/mol | −TΔS° (Grb2 SH2 domain [1]): -0.4 ± 0.3 kcal/mol | potency relative to 3 (Grb2 SH2 domain [2]): about 65 fold

NC(=O)C[C@H](NC(=O)C1(NC(=O)[C@H](Cc2ccc(OP(=O)(O)O)cc2)NC(=O)CCc2ccccc2)CCCCC1)C(N)=O [Compound 11] (Hydrocinnamoyl-[pY]-[Ac6c]-Asn-NH2)
pKd (Grb2 SH2 domain [1]): 7.37 | ΔG° (Grb2 SH2 domain [1]): -10.1 ± 0.1 kcal/mol | ΔH° (Grb2 SH2 domain [1]): -9.5 ± 0.5 kcal/mol | −TΔS° (Grb2 SH2 domain [1]): -0.6 ± 0.1 kcal/mol | potency relative to indolyl compound 10 (Grb2 SH2 domain [1]): about two-fold more potent

NC(=O)C[C@H](NC(=O)C1(NC(=O)[C@H](Cc2ccc(OP(=O)(O)O)cc2)NC(=O)CCC2CCCCC2)CCCCC1)C(N)=O [Compound 12]
pKd (Grb2 SH2 domain [1]): 7.46 | ΔG° (Grb2 SH2 domain [1]): -10.2 ± 0.1 kcal/mol | ΔH° (Grb2 SH2 domain [1]): -10.0 ± 0.5 kcal/mol | −TΔS° (Grb2 SH2 domain [1]): -0.2 ± 0.1 kcal/mol | potency relative to indolyl compound 10 (Grb2 SH2 domain [1]): about two-fold more potent

Cn1cc(CCC(=O)N[C@@H](Cc2ccc(OP(=O)(O)O)cc2)C(=O)NC2(C(=O)N[C@@H](CC(N)=O)C(N)=O)CCCCC2)c2ccccc21 [Compound 10]
pKd (Grb2 SH2 domain [1]): 7.06 | ΔG° (Grb2 SH2 domain [1]): -9.6 ± 0.1 kcal/mol | ΔH° (Grb2 SH2 domain [1]): -10.0 ± 0.3 kcal/mol | −TΔS° (Grb2 SH2 domain [1]): +0.4 ± 0.1 kcal mol^−1
